Screening results (PubChem BioAssay)
ABCG2 block: ABCG2 efflux pump inhibitors, primary screen, multiplex with ABCB1, IgMXP3 cells, flow cytometry. Broad substrate specificity ATP-binding cassette transporter ABCG2 (Homo sapiens), Q9UNQ0. JC-1 efflux. inhibition, % at 6.6 µM. 0.1% of 190,000 active. AID 1325, 2008;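 active means inhibition above 80%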;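 further: 0% = DMSO and 100% = nicardipine control wells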
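Times: 10 min at 25 °C | Test system: Two drug-resistant human cell lines, ABCG2 and ABCB1 | Quantity: 3 million cells/mL final, two lines in 1:1 ratio | Signal: Flow cytometry, 530 nm JC-1 signal | Dosing: Compound at 6.6 µM | Controls: Nicardipine and DMSO wells | Reagent: JC-1 as fluorescent efflux pump substrate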
ROMK primary: ROMK potassium channel modulators, primary screen, cell-based, thallium flux, MLSMR library. Tet-inducible ROMK, thallium flux fluorescence; actives lie on both sides. B-score at 10 µM. 2% of 130,000 active;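 active means signal ratio slope over the read window, or its plate-corrected B-score, at least 3 SD from the plate mean, either direction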;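 further: B-score of the F/F0 ratio slope over 7 to 12 s after thallium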
Target sequence (P48048 whole entry, looked up): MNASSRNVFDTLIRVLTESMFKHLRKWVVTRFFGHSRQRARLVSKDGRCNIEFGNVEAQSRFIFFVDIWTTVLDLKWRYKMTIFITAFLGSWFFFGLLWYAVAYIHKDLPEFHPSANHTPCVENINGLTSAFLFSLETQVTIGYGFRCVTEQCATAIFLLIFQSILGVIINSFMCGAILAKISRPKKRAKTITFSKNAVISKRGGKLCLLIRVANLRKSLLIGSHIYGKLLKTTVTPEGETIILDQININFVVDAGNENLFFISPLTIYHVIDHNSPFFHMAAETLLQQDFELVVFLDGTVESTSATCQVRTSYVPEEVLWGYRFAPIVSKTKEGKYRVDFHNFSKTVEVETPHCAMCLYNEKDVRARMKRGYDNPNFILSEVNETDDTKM
ABCB1 inh: ABCB1 efflux pump inhibitors, primary screen, cell-based, multiplex, flow cytometry, ABCG2 counter-screen; ATP-dependent translocase ABCB1 (Homo sapiens), P08183; CCRF-Adr cells, JC-1 efflux; inhibition, % at 6.6 µM; 0.067% of 190,000 active; AID 1326, 2008; in the data active means inhibition above about 40%;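 further: 0% = vehicle and 100% = reference inhibitor; higher value means more JC-1 retained so stronger ABCB1 efflux block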
PMI activator: activators of human PMI, primary screen, biochemical, fluorescence intensity, near-Km mannose 6-phosphate | Mannose-6-phosphate isomerase (Homo sapiens), P34949 | purified human PMI, coupled resazurin fluorescence, 20 min; active compounds read high; 1 = vehicle control, 0 substrate-free wells | activation factor at 20 µM | 0.005% of 190,000 active;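 active means activation factor of 2 or more at 20 µM, relative to plate controls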
Cl transport mod: KCC2 cotransporter modulators, thallium flux, primary screen, cell-based, HEK293 KCC2, FluoZin-2 fluorescence, MLSMR; KCC2 cells, thallium flux FluoZin-2 fluorescence; B-score of Tl+ flux slope (higher = more flux/activation; lower = inhibition) at 10 µM; 2.2% of 190,000 active; AID 1456, 2008;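 active means thallium flux slope and its plate-corrected score both differing from the plate sample mean at a set confidence after two filtering rounds, in either direction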;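 further: slope of fluorescence scaled to starting intensity during 10 to 20 s after thallium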
PMI act hi M6P: human PMI activators, high substrate, primary screen, biochemical, fluorescence intensity, near-saturating mannose 6-phosphate | Mannose-6-phosphate isomerase (Homo sapiens), P34949 | activation factor at 20 µM | 0.34% of 190,000 active | coupled PMI enzyme assay, resazurin fluorescence, 20 min; active compounds read high; 1 = untreated enzyme, 0 = substrate-free blank;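 active means activation factor of 2 or more at 20 µM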
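Test system: human phosphomannose isomerase with PGI, G6PDH, diaphorase coupling enzymes; amount: 15 ng/mL PMI; incubation: enzyme reaction with compound 20 min at room temperature; technique: resorufin fluorescence (Ex 544/Em 590 nm) from resazurin via diaphorase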
KCC2 secondary: KCC2 modulators in sodium-free buffer, confirmation, cell-based, HEK293 KCC2, thallium flux, secondary assay. shares compounds with Cl transport mod. FluoZin2 fluorescence; active compounds read high. normalised thallium flux (F/F0 slope) at 10 µM. 15% of 3,700 active. AID 1713, 2009;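 active means thallium flux slope above the same plate's solvent-only control mean plus 3 SD; inconclusive means the two replicate wells disagree; inactive means no significant difference from solvent-only control wells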
KCC2 bumet counter: thallium flux persisting under bumetanide in KCC2 cells, confirmation, counter-screen for KCC2 modulator project, cell-based, HEK293 KCC2, FluoZin2, secondary assay 3 | HEK293-KCC2 + bumetanide/ouabain; active compounds read high | 49% of 3,700 active | shares compounds with Cl transport mod | normalized thallium flux at 10 µM;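 active means thallium entry rate above the same plate's blocked-transporter control wells by more than 3 SD; inconclusive means the two repeat wells disagree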;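 further: raw slope of fluorescence over initial fluorescence between 10 and 20 s after thallium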
KCC2 secondary2: KCC2 modulators without ouabain present, confirmation, cell-based, HEK293 KCC2, thallium flux, FluoZin2, secondary assay 2 | shares compounds with Cl transport mod | thallium flux FluoZin2 fluorescence; actives lie on both sides; F/F0 rise rate, 10–20 s post-thallium | normalized thallium flux at 10 µM | 23% of 3,700 active | AID 1715, 2009;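 active means thallium flux slope more than 3 SD above or below the plate's solvent-only control mean, mostly below; inconclusive means the two repeat wells disagreed; inactive means no significant shift from solvent-only controls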;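 further: raw slope with 0.1% DMSO as baseline and bumetanide as block control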
HEK293 Tl flux: thallium flux modulation in parental HEK cells, confirmation, counter-screen for KCC2 modulator project, cell-based, counterscreen 1; shares compounds with Cl transport mod; HEK293 parental cells, thallium flux FluoZin2, ouabain; baseline-ratio fluorescence slope, 10–20 s after thallium; thallium flux rate (normalised fluorescence) at 10 µM; 46% of 3,700 active;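 active means thallium flux rate significantly above the same plate's solvent-only control wells, beyond their mean plus 3 SD; inconclusive means the two replicate wells gave conflicting results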
KCC2 retest ouab: KCC2 inhibitors and activators, ouabain retest, confirmation, HEK-KCC2 cells; shares compounds with Cl transport mod; HEK293-KCC2, thallium flux FluoZin2 fluorescence; bidirectional: low = inhibitor, high = activator; raw Tl+ flux slope (below DMSO = inhibition, above = activation) at 10 µM; 48% of 3,700 active; AID 1717, 2009;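 active means thallium flux slope beyond 3 SD from same-plate DMSO control mean in most replicates, usually higher, sometimes lower; inconclusive means repeat tests gave conflicting results; inactive means no significant difference from controls in most replicates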;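 further: slope of initial-normalized fluorescence between seconds 10 and 20 after thallium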
HEK counter2: native HEK Tl+ uptake effects, second counter-screen – HEK cells, counterscreen 2, counter-screen for KCC2 modulator project, confirmation; thallium flux slope at 10 µM; shares compounds with Cl transport mod; 33% of 3,700 active; HEK293 parental, thallium flux FluoZin-2 fluorescence slope;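 active means thallium flux slope above the same plate's solvent-control mean plus 3 SD in both duplicate wells; inconclusive means duplicate wells that disagreed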;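 further: run without ouabain in cells lacking the KCC2 cotransporter; slope of fluorescence scaled to its starting value between 10 and 20 s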
* = called active by the depositor; ? = inconclusive; nt = no result given. Shown are actives, neighbours in structure and some others; about 3.3% of the full set was active somewhere.

SMILES	ABCG2 block	ROMK primary	ABCB1 inh	PMI activator	Cl transport mod	PMI act hi M6P	KCC2 secondary	KCC2 bumet counter	KCC2 secondary2	HEK293 Tl flux	KCC2 retest ouab	HEK counter2
Cn1c(-c2sccc2OCc2ccc(Cl)cc2Cl)n[nH]c1=S	-4	-0.11	-2	0.9	5.2*	0.9	0.0065	0.013*	0.026	0.012*	0.017	0.012*
O=S(=O)(c1ccccc1)N1CCN=C1SCc1ccccc1	2	-1.3	0	1	-3.6*	1	0.0058	?	0.028	0.0068	0.015*	0.0098
C=CCn1c(-c2ccco2)n[nH]c1=S	0	0.25	0	0.9	nt	0.7	0.0091	0.0066	0.036	0.0085	0.019	0.011
CCN(CC)S(=O)(=O)c1cc(NC(=O)COC(=O)c2sc3ccccc3c2Cl)ccc1C	3	-0.0065	0	1	-0.99	1	nt	nt	nt	nt	nt	nt
Cc1ccc(NC(=S)N/N=C/c2ccc([N+](=O)[O-])s2)cc1	-12	0.74	-3	1.5	15*	1.7	0.014*	0.047*	0.035	?	0.041*	0.02*
COc1ccc(-c2oc3ccccc3c(=O)c2OC(C)=O)cc1	2	0.43	0	1.1	55*	1.1	0.022*	0.09*	0.041	?	0.071*	?
C#Cc1ccc([C@@H]2C=C(C(=O)N3CCOCC3)O[C@H](OCC)[C@H]2CCCO)cc1	2	nt	0	0.9	-0.13	0.9	nt	nt	nt	nt	nt	nt
CS(=O)(=O)N(CC(=O)N/N=C/c1cc2c(cc1Br)OCO2)c1ccccc1Br	2	0.34	1	0.8	5.1*	0.9	0.0075	0.0046	0.03	0.0077	0.019	0.011
S=c1[nH]c2ccc(Cl)cc2s1	nt	nt	nt	nt	86*	nt	0.043*	0.098*	0.085*	0.087*	0.087*	0.058*
COc1ccc(-c2cc(C(=O)OCC(=O)c3c(N)n(C)c(=O)n(C)c3=O)c3ccccc3n2)cc1	-1	0.09	0	0.9	-4.8*	0.9	0.0087	0.0058	0.029	0.0071	0.021	?
Nc1ccc2oc(-c3cccs3)nc2c1	0	0.83	0	0.9	-3.9*	0.5	0.007	0.0052	0.031	0.0084	0.019	0.011
CCc1nnc(NC(=O)c2ccc3ccccc3n2)s1	11	0.043	2	1	6.4*	1	?	0.027*	0.031	0.013*	?	0.011*
Cc1ccc2nc(-c3ccncc3)c(NC3CCCCC3)n2c1	6	-0.48	2	1	-0.8	1	nt	nt	nt	nt	nt	nt
O=C(Nc1ccccc1)c1ccc(S(=O)(=O)N2CCCCC2)cc1	3	nt	0	1.1	1.2	1.1	nt	nt	nt	nt	nt	nt
Cc1cc(C)n2nc(CC#N)c(C#N)c2n1	3	-0.6	0	0.9	0.43	0.9	nt	nt	nt	nt	nt	nt
C/C(=N\NC(=O)c1ccccc1O)c1c(O)cc(C)oc1=O	-3	nt	0	1.1	-1.6	1.1	nt	nt	nt	nt	nt	nt
CCOC(=O)c1sc2nc(C)nc(SCC(=O)N(C)C3CCS(=O)(=O)C3)c2c1C (configuration not stated)	2	1.6	0	0.9	24*	1	0.0075	0.06*	0.052*	0.049*	0.048*	0.046*
Cc1ccc2[nH]c(SCC(=O)N3CCOCC3)nc2c1C	6	-0.37	1	0.9	nt	1	0.0082	0.0053	0.036	0.0035	0.021	0.011
CN(C(=O)c1cccs1)c1ccc(OCC(=O)N2CCC(C(N)=O)CC2)cc1	0	0.079	0	1.2	-0.026	1.1	nt	nt	nt	nt	nt	nt
COc1ccccc1OCc1ccc(C(=O)N2N=C(C(F)F)CC2(O)C(F)F)o1 (configuration not stated)	3	-0.59	0	1	-3.3*	1.1	0.0071	0.0057	0.025*	0.0067	0.013*	?
Cn1cccc1/C=N/N1CCN(c2ccccc2)CC1	3	-0.34	1	1	-0.86	0.9	nt	nt	nt	nt	nt	nt
CCCCCCCCC(=O)N/N=C/c1cccc(Br)c1	2	-0.27	0	0.9	5.5*	0.9	0.0072	?	0.031	0.0079	0.019	0.01
O=c1c2ccccc2nc(SCc2nc(-c3ccccc3)no2)n1-c1ccc(F)cc1	4	nt	1	0.7	0.68	0.8	nt	nt	nt	nt	nt	nt
COc1cc(/C=C2\SC(=S)N(c3cccnc3)C2=O)ccc1O	nt	nt	nt	nt	0.13	nt	nt	nt	nt	nt	nt	nt
CCOC(=O)C1CCCN(C(=S)Nc2cc(C)cc(C)c2)C1 (configuration not stated)	0	-0.075	0	1	0.51	1	nt	nt	nt	nt	nt	nt
O=C(CN1CCN(S(=O)(=O)c2ccc(Cl)cc2)CC1)Nc1ccc2c(c1)CCC2	6	0.86	3	0.8	-0.59	0.8	0.0054	0.005	0.028	0.0077	0.018	0.011
CC(C)C(c1nnnn1Cc1ccco1)N1CCN(c2nc3ccccc3s2)CC1 (configuration not stated)	26	nt	4	0.9	-0.56	0.9	nt	nt	nt	nt	nt	nt
